Measurements published in ChEMBL document CHEMBL1124650, “Structure-activity relationships among methoctramine-related polymethylene tetraamines. Chain-length and substituent effects on M-2 muscarinic receptor blocking activity” (J Med Chem, 1989).

Key:
Conditions in all cases: read-out: pA2 (converted)
[1] = biological target: Muscarinic acetylcholine receptor M2 (Cavia porcellus); assay: Antagonist potency against muscarinic receptors was assed by antagonism of carbachol induced inhibition of electrically stimulated guinea pig atria
[2] = biological target: T1, Muscarinic acetylcholine receptor M3 (Cavia porcellus, UniProt Q8VH26); assay: (§1) Antagonist potency against carbachol induced contractions of isolated guinea pig ileum Muscarinic acetylcholine receptor; format: functional, tissue-based
T1 sequence (Q8VH26 whole entry): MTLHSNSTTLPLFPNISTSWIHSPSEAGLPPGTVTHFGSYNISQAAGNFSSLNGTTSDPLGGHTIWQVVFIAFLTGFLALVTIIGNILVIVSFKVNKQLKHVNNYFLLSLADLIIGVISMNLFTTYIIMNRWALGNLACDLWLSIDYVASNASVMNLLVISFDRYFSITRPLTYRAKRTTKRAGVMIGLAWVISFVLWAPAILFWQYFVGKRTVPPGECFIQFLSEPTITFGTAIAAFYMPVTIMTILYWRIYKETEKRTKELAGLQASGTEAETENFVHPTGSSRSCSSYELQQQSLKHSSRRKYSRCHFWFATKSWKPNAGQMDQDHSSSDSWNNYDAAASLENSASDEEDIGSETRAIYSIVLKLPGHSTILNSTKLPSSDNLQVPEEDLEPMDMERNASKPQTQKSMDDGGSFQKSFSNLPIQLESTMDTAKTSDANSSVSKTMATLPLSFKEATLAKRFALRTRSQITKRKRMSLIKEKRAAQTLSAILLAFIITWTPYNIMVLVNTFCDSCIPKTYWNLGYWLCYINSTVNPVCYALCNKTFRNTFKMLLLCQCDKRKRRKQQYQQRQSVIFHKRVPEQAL

[3] = biological target: Muscarinic acetylcholine receptor M2 (Cavia porcellus); assay: Antagonist potency against carbachol induced inhibition of electrically stimulated guinea pig atria Muscarinic acetylcholine receptor
[4] = biological target: T1, Muscarinic acetylcholine receptor M3; assay: as §1; format: functional, tissue-based; remark: listed apart in the source
How it was run: (§2)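 Mounted in PSS at 37 °C with isotonic recording and 30 min equilibration. Carbachol curves (0.01-10 μM) were run at 30-min intervals, the second serving as control. A repeat curve followed 30 min antagonist incubation. pA2 came from Schild plots constrained to slope -1.0, using three antagonist concentrations each tested ≥5 times.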

[5] = biological target: Muscarinic acetylcholine receptor M2 (Cavia porcellus); assay: Antagonist potency against carbachol induced inhibition of electrically stimulated guinea pig atria Muscarinic acetylcholine receptor; remark: listed apart in the source
[6] = biological target: Muscarinic acetylcholine receptor M2 (Cavia porcellus); assay: as above; remark: listed apart in the source
[7] = biological target: T1, Muscarinic acetylcholine receptor M3; assay: Antagonist potency against carbachol induced contractions of isolated guinea pig ileum Muscarinic acetylcholine receptor; Inactive up to 10 uM; format: functional, tissue-based
How it was run: as §2

| Compound | Kb [3] | Kb [4] | other results |
| --- | --- | --- | --- |
| COc1ccccc1CNCCCCCCN(C)CCCCCCCCN(C)CCCCCCNCc1ccccc1OC |  |  | Kb [1]: 10.2 nM; Kb [2]: 417 nM |
| c1coc(CNCCCCCCNCCCCCCCCNCCCCCCNCc2ccco2)c1 |  | 851 nM | Kb [5]: 9.12 nM |
| Fc1ccc(CNCCCCCCNCCCCCCCCNCCCCCCNCc2ccc(F)cc2)cc1 | 129 nM | 2400 nM |  |
| O=[N+]([O-])c1ccc(CNCCCCCCNCCCCCCCCNCCCCCCNCc2ccc([N+](=O)[O-])cc2)cc1 | 95.5 nM | 1320 nM |  |
| COc1ccccc1CN(C)CCCCCCNCCCCCCCCNCCCCCCN(C)Cc1ccccc1OC |  |  | Kb [1]: 166 nM; Kb [2]: > 10000 nM |
| Cc1ccc(CNCCCCCCNCCCCCCCCNCCCCCCNCc2ccc(C)cc2)cc1 | 166 nM | 2340 nM |  |
| Clc1cccc(CNCCCCCCNCCCCCCCCNCCCCCCNCc2cccc(Cl)c2)c1 |  | 2290 nM | Kb [6]: 186 nM |
| c1cncc(CNCCCCCCNCCCCCCCCNCCCCCCNCc2cccnc2)c1 |  |  | Kb [1]: 288 nM; Kb [2]: 4900 nM |
| c1ccc(CNCCCCCCNCCCCCCCCNCCCCCCNCc2ccccn2)nc1 |  |  | Kb [1]: 53.7 nM; Kb [2]: 3310 nM |
| Clc1ccc(CNCCCCCCNCCCCCCCCNCCCCCCNCc2ccc(Cl)cc2)cc1 | 178 nM | 2340 nM |  |
| COc1ccc(CNCCCCCCNCCCCCCCCNCCCCCCNCc2ccc(OC)cc2)cc1 | 141 nM | 2750 nM |  |
| Cc1ccc(CNCCCCCCNCCCCCCCCNCCCCCCNCc2ccc(C)o2)o1 |  |  | Kb [1]: 8.91 nM; Kb [2]: 708 nM |
| COc1ccccc1CN(C)CCCCCCN(C)CCCCCCCCN(C)CCCCCCN(C)Cc1ccccc1OC |  |  | Kb [7]: > 10000 nM; Kb [1]: 162 nM |
| COc1cccc(CNCCCCCCNCCCCCCCCNCCCCCCNCc2cccc(OC)c2)c1 | 151 nM | 3890 nM |  |

Now from value to molecule, other results behind:

| Kb [3] | Kb [4] | Compound | other results |
| --- | --- | --- | --- |
| 66.1 nM | 2820 nM | Clc1ccccc1CNCCCCCCNCCCCCCCCNCCCCCCNCc1ccccc1Cl |  |
| 83.2 nM | 2190 nM | c1ccc(CNCCCCCCNCCCCCCCCNCCCCCCNCc2ccccc2)cc1 |  |
|  | 1410 nM | COc1ccccc1CNCCCCCCNCCCCCCCCCCCCCCNCCCCCCNCc1ccccc1OC |  |
| 37.2 nM | 2290 nM | COc1ccccc1CNCCCCCCNCCCCCCCCCCCNCCCCCCNCc1ccccc1OC |  |
| 58.9 nM | 2000 nM | Cc1ccccc1CNCCCCCCNCCCCCCCCNCCCCCCNCc1ccccc1C |  |
| 162 nM | 2450 nM | COc1ccccc1CNCCCCCNCCCCCCCCNCCCCCNCc1ccccc1OC |  |
| 95.5 nM | 1230 nM | COc1ccccc1CNCCCCCCNCCCCCCCCCCCCCNCCCCCCNCc1ccccc1OC |  |
| 26.9 nM | 589 nM | CSc1ccccc1CNCCCCCCNCCCCCCCCNCCCCCCNCc1ccccc1SC |  |
| 27.5 nM | 646 nM | COc1ccccc1CNCCCCCCCNCCCCCCCCNCCCCCCCNCc1ccccc1OC |  |
|  | 832 nM | COc1ccccc1CNCCCCCCNCCCCCCCCNCCCCCCNCc1ccccc1OC [METHOCTRAMINE] |  |
